Assay [1] relates to HL-60. Put plainly: Activity at sialidase in human HL60 cells assessed as decrease in 4-methylumbelliferyl release at 125 uM after 2 hrs by fluorescence assay. It counts as cell-based. The method, boiled down: (§1)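 Whole HL60 cells suspended in acetate buffer (pH 4.5) were incubated with 0.125 mM 4-methylumbelliferyl sialoside for 2 h at 37 °C. The reaction was stopped by raising the pH to 10.7 with glycine buffer, and released 4MU was read at once (ex 365 nm, em 450 nm). Values are means with standard deviations from at least biological triplicate.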

For assay [2], the system named is Clostridium perfringens. Put plainly: Activity at Clostridium perfringens sialidase assessed as 4-methylumbelliferyl released at 125 uM for 1 hr by fluorescence assay relative to 4-Methylcoumarin-7-yl 5-acetamido-3,5-dideoxy-alpha-D-glycero-D-galacto-2-nonulopyranosidonic acid. Summed up:
(§2)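 Purified recombinant C. perfringens sialidase (0.05 mU) in acetate buffer pH 4.5 incubated 1 h at 37°C with 0.125 mM 4MU glycoside; parallel reactions with 0.1 mM DANA. Reaction brought to pH 10.7 with glycine buffer; fluorescence read at ex 365/em 450 nm. Relative values compare fluorescence with that of the natural Neu5Ac substrate. At least biological triplicate; standard deviations.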

Assay [3] relates to HL-60. Put plainly: Activity at sialidase in human HL60 cells assessed as increase in 4-methylumbelliferyl release at 125 uM after 2 hrs by fluorescence assay in presence of DANA. It counts as cell-based. The method, boiled down: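 Same whole-cell set-up: HL60 cells in acetate buffer pH 4.5 with 0.125 mM 4MU glycoside, 2 h, 37 °C, together with 0.1 mM of the non-specific sialidase inhibitor DANA. The mixture was adjusted to pH 10.7 with glycine buffer before fluorescence reading (ex 365/em 450 nm). At least biological triplicate; standard deviations shown.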

The subject of assay [4] is Clostridium perfringens. Put plainly: Activity at Clostridium perfringens sialidase assessed as 4-methylumbelliferyl released at 125 uM for 1 hr by fluorescence assay. Summed up: as §2
The subject of assay [5] is HL-60. Put plainly: Activity at sialidase in human HL60 cells assessed as decrease in 4-methylumbelliferyl release at 125 uM after 2 hrs by fluorescence assay relative to 4-Methylcoumarin-7-yl 5-acetamido-3,5-dideoxy-alpha-D-glycero-D-galacto-2-nonulopyranosidonic acid. On the set-up: scale not given: the % may be the effect or the level left. The assay is classed as cell-based. The method, boiled down:
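Intact HL60 cells in pH 4.5 acetate buffer were exposed to 0.125 mM glycoside for 2 h at 37 °C. Glycine buffer (pH 10.7) was then added, and fluorescence was measured (ex 365, em 450 nm). The increase over background was expressed relative to the natural N-acetyl 4MU sialoside run the same way. At least biological triplicate, with standard deviations.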

Assay [6] has as its system HL-60. Put plainly: Activity at sialidase in human HL60 cells assessed as increase in 4-methylumbelliferyl release at 125 uM after 2 hrs by fluorescence assay relative to 4-Methylcoumarin-7-yl 5-acetamido-3,5-dideoxy-alpha-D-glycero-D-galacto-2-nonulopyranosidonic acid. It counts as cell-based. Summed up: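 Whole HL60 cells suspended in acetate buffer pH 4.5, treated 2 h at 37°C with 0.125 mM 4MU glycoside; parallel wells with 0.1 mM DANA. Stopped with glycine buffer pH 10.7, fluorescence read immediately (ex 365/em 450 nm). Fluorescence increase over background compared with the natural Neu5Ac substrate. At least biological triplicate; standard deviations.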

The subject of assay [7] is HL-60. Put plainly: Activity at sialidase in human HL60 cells assessed as increase in 4-methylumbelliferyl release at 125 uM after 2 hrs by fluorescence assay. It counts as cell-based. The method, boiled down:
as §1

Assay [8] relates to HL-60. Put plainly: Activity at sialidase in human HL60 cell lysate assessed as 4-methylumbelliferyl released at 125 uM for 2 hrs followed by washout by fluorescence assay. The assay is classed as cell-based. Summed up:
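To test uptake, HL60 cells were incubated 2 h with the 4MU sialoside, then washed thoroughly to remove free 4MU and substrate. The cells were resuspended in cell lysis buffer, and the fluorescence of the lysate was read against empty wells without cells or compound.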

SMILES strings stand for the structures. Activity calls are given as the source filed them. No cut-off for these calls is given here.

Among the data in ChEMBL document CHEMBL2385006, “Fluorogenic sialic acid glycosides for quantification of sialidase activity upon unnatural substrates” (Bioorg Med Chem Lett, 2013) are Activity values, retold here.

As for `Cc1cc(=O)oc2cc(O[C@]3(C(=O)O)C[C@H](O)[C@@H](NC(=O)CC(F)(F)F)[C@H]([C@H](O)[C@H](O)CO)O3)ccc12`, the result in the assay with HL-60 [1] and in the assay with Clostridium perfringens [2] was Active. For the same compound, the outcome in the assay on HL-60 [3] was inactive.
For the compound `Cc1cc(=O)oc2cc(O[C@]3(C(=O)O)C[C@H](O)[C@@H](NC(=O)CCC(F)(F)F)[C@H]([C@H](O)[C@H](O)CO)O3)ccc12`, in the assay with HL-60 [1], the outcome was Active. The outcome with Clostridium perfringens [4] and in the assay on HL-60 [3] was inactive.
For `Cc1cc(=O)oc2cc(O[C@]3(C(=O)O)C[C@H](O)[C@@H](NC(=O)C(C)C)[C@H]([C@H](O)[C@H](O)CO)O3)ccc12`, in the assay on Clostridium perfringens [2], the result was Active. Besides, the Activity in the assay with HL-60 [5] is 60%. Further, in the assay with HL-60 [3], the result was inactive.
As to `Cc1cc(=O)oc2cc(O[C@]3(C(=O)O)C[C@H](O)[C@@H](NC(=O)CF)[C@H]([C@H](O)[C@H](O)CO)O3)ccc12`, the Activity in the assay on HL-60 [6] is 50%; with Clostridium perfringens [2], 6%. For the same compound, the outcome with HL-60 [3] was inactive.
On to `CC(=O)N[C@H]1[C@H]([C@H](O)[C@H](O)CO)O[C@@](Oc2ccc3c(C)cc(=O)oc3c2)(C(=O)O)C[C@@H]1O`, for which the outcome in the assay with HL-60 [7] and in the assay with Clostridium perfringens [4] was Active. Further, the result in the assay on HL-60 [8] and in the assay on HL-60 [3] was inactive.
Consider `CC(F)(F)F.Cc1cc(=O)oc2cc(O[C@]3(C(=O)O)C[C@H](O)[C@@H](NC(=O)CO)[C@H]([C@H](O)[C@H](O)CO)O3)ccc12`, for which the Activity in the assay with HL-60 [6] came to 20%; with Clostridium perfringens [2], 6%. Further, in the assay with HL-60 [3], the outcome was inactive.
